The source made the active and inactive calls. No cut-off for these calls is given here.
Tests used:
THP-1 = experiment: Antiproliferative activity against human THP1 cells assessed as growth inhibition after 48 hrs by MTS-PMS assay; assay type: functional, cell-based
Method in brief: (§1)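 Cells at 2.5-5.0 × 10^4 per 200 µL were exposed to compounds (0-50 µM) for 48 h at 37 °C, 5% CO₂. MTS (2.0 mg/ml) and PMS (0.92 mg/ml), mixed 10:1, were added for 3 h at 37 °C, and A490 was read. Background was subtracted, viability was taken as a % of untreated, and IC50 was found by graphic extrapolation.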

K562 = experiment: Antiproliferative activity against human K562 cells assessed as growth inhibition after 48 hrs by MTS-PMS assay; assay type: functional, cell-based; method in brief: as §1
[1] = Antiproliferative activity against mouse NIH/3T3 cells assessed as growth inhibition after 48 hrs by MTS-PMS assay; assay type: cell-based, NIH3T3; method in brief: as §1
[2] = Antiproliferative activity against human L-132 cells assessed as growth inhibition after 48 hrs by MTS-PMS assay; assay type: cell-based, L132; method in brief: as §1
U-937 [3] = experiment: Antiproliferative activity against human U937 cells assessed as growth inhibition after 48 hrs by MTS-PMS assay; assay type: functional, cell-based; method in brief: as §1
U-937 [4] = experiment: Induction of apoptosis in human U937 cell assessed as early apoptotic cells at IC50 concentration after 24 hrs using Annexin V-FITC staining by flow cytometry relative to untreated control; assay type: functional
U-937 [5] = experiment: Induction of apoptosis in human U937 cell assessed as formation of apoptotic bodies with membrane blebbing at IC50 concentration after 24 hrs using Hoechst 33258 staining by confocal microscopic analysis; assay type: functional, cell-based
U-937 [6] = experiment: Induction of apoptosis in human U937 cell assessed as pre-necrotic cells at IC50 concentration after 24 hrs using Annexin V-FITC staining by flow cytometry relative to untreated control; assay type: functional
U-937 [7] = experiment: Induction of apoptosis in human U937 cell assessed as late apoptotic cells at IC50 concentration after 24 hrs using Annexin V-FITC staining by flow cytometry relative to untreated control; assay type: functional
[8] = Homo sapiens, THP-1, 48 h, read-out: IC50
[9] = Homo sapiens, K562, 48 h, read-out: IC50
[10] = Mus musculus, NIH3T3, 48 h, read-out: IC50
[11] = Homo sapiens, L132, 48 h, read-out: IC50
[12] = Homo sapiens, U-937, 48 h, read-out: IC50

SMILES | IC50 (THP-1; [8]) | IC50 (K562; [9]) | IC50 [1, 10] | IC50 [2, 11] | IC50 (U-937 [3]; [12]) | IC50 (U-937 [3]; u-937) | other results
C=C1CC[C@@H]2[C@](C)(CO)[C@H](O)CC[C@@]2(C)[C@@H]1C/C=C1/C(=O)OC[C@H]1O [ANDROGRAPHOLIDE] | 6.69 µM | 41.9 µM | 44.5 µM | 53.8 µM | 12.9 µM | – | –
C=C1CC[C@@H]2[C@]3(C)COC(C)(C)O[C@@H]3CC[C@@]2(C)[C@@H]1C/C=C1/C(=O)OC[C@H]1OC(=O)/C=C\C(=O)O | 14.8 µM | – | – | 31.1 µM | – | – | –
C=C1CC[C@@H]2[C@]3(C)COC(C)(C)O[C@@H]3CC[C@@]2(C)[C@@H]1C/C=C1/C(=O)OC[C@H]1OC(=O)CCCC(=O)O | 26.2 µM | 36.5 µM | – | 15.1 µM | 15.6 µM | – | –
C=C1CC[C@@H]2[C@](C)(CO)[C@H](O)CC[C@@]2(C)[C@@H]1C/C=C1/C(=O)OC[C@H]1OC(=O)CCC(=O)O | 5.84 µM | 25.3 µM | 10.2 µM | 8.5 µM | 5.47 µM | – | Activity (U-937 [4]): 18.77%; Activity (U-937 [5]): Active; Activity (U-937 [6]): 2.51%; Activity (U-937 [7]): 27.25%
C=C1CC[C@@H]2[C@](C)(CO)[C@H](O)CC[C@@]2(C)[C@@H]1CCC1C(=O)OC[C@H]1OC(=O)/C=C\C(=O)O (stereo partly specified) | – | – | – | – | – | Not Active | IC50 (THP-1; thp-1): Not Active; IC50 (K562; k562): Not Active; IC50 ([1]; nih3t3): Not Active; IC50 ([2]; l132): Not Active
C=C1CC[C@@H]2[C@](C)(CO)[C@H](O)CC[C@@]2(C)[C@@H]1C/C=C1/C(=O)OC[C@H]1OC(=O)CCCC(=O)O | 7.53 µM | 19.6 µM | 22.1 µM | 19.5 µM | 9.76 µM | – | –
C=C1CC[C@@H]2[C@]3(C)COC(C)(C)O[C@@H]3CC[C@@]2(C)[C@@H]1C/C=C1/C(=O)OC[C@H]1OC(=O)CCC(=O)O | 10 µM | 31.4 µM | 36.7 µM | 21.7 µM | 19.5 µM | – | –
C=C1CC[C@@H]2[C@](C)(CO)[C@H](O)CC[C@@]2(C)[C@@H]1C/C=C1/C(=O)OC[C@H]1OC(=O)/C=C\C(=O)O | 7.77 µM | 42 µM | 11.3 µM | 12.8 µM | 9.72 µM | – | –
C=C1CC[C@@H]2[C@](C)(CO)[C@H](O)CC[C@@]2(C)[C@@H]1CCC1C(=O)OC[C@H]1OC(=O)c1ccccc1C(=O)O (stereo partly specified) | – | – | – | – | – | Not Active | IC50 (THP-1; thp-1): Not Active; IC50 (K562; k562): Not Active; IC50 ([1]; nih3t3): Not Active; IC50 ([2]; l132): Not Active
C=C1CC[C@@H]2[C@](C)(CO)[C@H](O)CC[C@@]2(C)[C@@H]1CCC1C(=O)OC[C@H]1OC(=O)CCCC(=O)O (stereo partly specified) | – | – | – | – | – | Not Active | IC50 (THP-1; thp-1): Not Active; IC50 (K562; k562): Not Active; IC50 ([1]; nih3t3): Not Active; IC50 ([2]; l132): Not Active
C=C1CC[C@@H]2[C@]3(C)COC(C)(C)O[C@@H]3CC[C@@]2(C)[C@@H]1C/C=C1/C(=O)OC[C@H]1OC(=O)c1ccccc1C(=O)O | 12.2 µM | 26.9 µM | 16 µM | 18.8 µM | 14.6 µM | – | –
C=C1CC[C@@H]2[C@](C)(CO)[C@H](O)CC[C@@]2(C)[C@@H]1C/C=C1/C(=O)OC[C@H]1OC(=O)c1ccccc1C(=O)O | 5.68 µM | 41.1 µM | 8.01 µM | 10.9 µM | 6.27 µM | – | –
C=C1CC[C@@H]2[C@](C)(CO)[C@H](O)CC[C@@]2(C)[C@@H]1CCC1C(=O)OC[C@H]1OC(=O)CCC(=O)O (stereo partly specified) | – | – | – | – | – | Not Active | –

Reference: ChEMBL document CHEMBL1287702, “Synthesis, cytotoxicity, and structure-activity relationship (SAR) studies of andrographolide analogues as anti-cancer agent” (Bioorg Med Chem Lett, 2010)
